“Also recorded” adds a separate entry of the source. Read-outs that look alike come from different tables or passages of the source.
Legend:
[1] = system: mice with chronic constriction injury (CCI) of the sciatic nerve; conditions: cited from earlier work; for Reversal of neuropathic pain following CCI in mice: via an A3AR-mediated mechanism
[2] = system: mice with chronic constriction injury (CCI) of the sciatic nerve; experiment: CCI model of neuropathic pain; type: in vivo, mouse; conditions: for Effect on Paw Withdrawal Thresholds (PWT) in contralateral paws: data not shown; for Time of maximal effect on mechano-allodynia: i.p. 3 µmol/kg on D7 after CCI; for Reversal of mechano-allodynia after CCI: i.p. 3 µmol/kg on day 7 (D7) after CCI, mouse
Procedure, shortened: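 Male CD-1 mice (25–30 g), housed 4–5 per cage with a 12 h light/dark cycle. CCI of the left sciatic nerve (Bennett model) under isoflurane (3% induction, 2% maintenance in 100% O2); wound closed with a muscle suture and skin clip. Test compound or vehicle (5% DMSO in saline) given i.p. at 3 µmol/kg on D7, at peak mechano-allodynia. Experimenters blinded; mean ± SEM.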

[3] = system: A3AR−/− mice with CCI of the sciatic nerve; experiment: CCI model of neuropathic pain in A3AR knockout mice; type: in vivo, mouse; conditions: i.p. 3 µmol/kg, male A3AR knock-out mice
hA3AR = target: T1, hA3AR (Homo sapiens, UniProt P0DMS8); experiment: Radioligand binding at hA3AR
T1 sequence (P0DMS8 1-318): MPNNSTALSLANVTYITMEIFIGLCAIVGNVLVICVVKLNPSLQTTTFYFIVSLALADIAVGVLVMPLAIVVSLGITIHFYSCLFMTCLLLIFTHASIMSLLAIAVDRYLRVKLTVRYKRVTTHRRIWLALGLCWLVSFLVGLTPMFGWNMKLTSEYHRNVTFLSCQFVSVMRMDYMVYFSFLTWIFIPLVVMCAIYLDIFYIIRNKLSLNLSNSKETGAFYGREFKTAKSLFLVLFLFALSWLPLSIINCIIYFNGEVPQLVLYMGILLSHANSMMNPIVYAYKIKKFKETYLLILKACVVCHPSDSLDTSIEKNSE

mA3AR = target: T2, mA3AR (Mus musculus, UniProt Q61618); experiment: Radioligand binding at mA3AR
T2 sequence (Q61618 1-319): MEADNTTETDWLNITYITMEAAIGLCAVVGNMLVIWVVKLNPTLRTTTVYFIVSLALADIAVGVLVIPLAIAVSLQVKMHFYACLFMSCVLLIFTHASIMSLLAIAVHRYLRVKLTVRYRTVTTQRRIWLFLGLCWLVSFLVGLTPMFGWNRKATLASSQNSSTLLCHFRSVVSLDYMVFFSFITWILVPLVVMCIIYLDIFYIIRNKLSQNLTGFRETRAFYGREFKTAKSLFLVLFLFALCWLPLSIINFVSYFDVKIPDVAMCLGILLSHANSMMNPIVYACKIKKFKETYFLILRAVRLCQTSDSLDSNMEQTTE

mA1AR = target: T3, mA1AR (Mus musculus, UniProt Q60612); type: cell-based; conditions: tested up to 10 µM
T3 sequence (Q60612 1-326): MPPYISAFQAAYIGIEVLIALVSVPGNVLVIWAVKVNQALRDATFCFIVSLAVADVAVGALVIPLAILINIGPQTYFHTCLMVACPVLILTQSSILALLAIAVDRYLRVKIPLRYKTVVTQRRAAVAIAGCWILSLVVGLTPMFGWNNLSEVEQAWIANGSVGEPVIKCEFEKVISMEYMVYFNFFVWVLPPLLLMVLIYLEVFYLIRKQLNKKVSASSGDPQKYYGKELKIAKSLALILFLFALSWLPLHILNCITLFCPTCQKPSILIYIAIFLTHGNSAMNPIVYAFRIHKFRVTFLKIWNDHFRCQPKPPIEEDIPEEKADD

| Structure (SMILES) | Effect on Paw Withdrawal Thresholds (PWT) in contralateral paws [1] | Reversal of neuropathic pain following CCI in mice [1] | Effect on Paw Withdrawal Thresholds (PWT) in contralateral paws [2] | Time of maximal effect on mechano-allodynia [2] | Reversal of mechano-allodynia after CCI [2] | Anti-allodynic effect in A3AR−/− mice [3] | also measured |
| --- | --- | --- | --- | --- | --- | --- | --- |
| CNC(=O)[C@H]1O[C@@H](n2cnc3c(NCc4cccc(I)c4)ncnc32)[C@H](O)[C@@H]1O [1a, N^6-(3-iodobenzyl)adenosine-5'-N-methyluronamide] | lacked effect | reverse the development of neuropathic pain |  |  |  |  |  |
| CNC(=O)[C@H]1O[C@@H](n2cnc3c(NCc4cccc(I)c4)nc(Cl)nc32)[C@H](O)[C@@H]1O [1b, 2-Chloro-N^6-(3-iodobenzyl)adenosine-5'-N-methyluronamide] | lacked effect | reverse the development of neuropathic pain |  |  |  |  |  |
| CNC(=O)[C@@]12C[C@@H]1[C@@H](n1cnc3c(NCc4cccc(Cl)c4)nc(C#Cc4ccc(S(=O)(=O)O)cc4)nc31)[C@H](O)[C@@H]2O [Compound 6, 4-((6-(3-Chlorobenzylamino)-9-((1S,2R,3S,4R,5S)-3,4-dihydroxy-5-(methylcarbamoyl)bicyclo[3.1.0]hexan-2-yl)-9H-purin-2-yl)ethynyl)benzenesulfonic acid] |  |  | lacked effect | ≤ 1 h | reversed mechano-allodynia | significantly but not completely abrogated; also recorded: retained the ability to produce a small protective effect |  |
| CNC(=O)[C@@]12C[C@@H]1[C@@H](n1cnc3c(NCc4cccc(Cl)c4)nc(C#Cc4cccc(S(=O)(=O)O)c4)nc31)[C@H](O)[C@@H]2O [Compound 7, 3-((6-(3-Chlorobenzylamino)-9-((1S,2R,3S,4R,5S)-3,4-dihydroxy-5-(methylcarbamoyl)bicyclo[3.1.0]hexan-2-yl)-9H-purin-2-yl)ethynyl)benzenesulfonic acid] |  |  | lacked effect | ≤ 1 h | reversed mechano-allodynia | completely lost; also recorded: completely eliminated | A3AR selectivity in comparison to the A1AR and A2AAR (hA3AR): > 10,000 fold; A3AR selectivity in comparison to the A1AR and A2AAR (mA3AR): > 1000 fold; Functional activity at the mA1AR (mA1AR): completely inactive up to 10 µM |
| CCCOC(=O)c1c(-c2ccccc2)nc(CC)c(C(=O)SCC)c1CCC [compound 45, 5-propyl-2-ethyl-4-propyl-3-(ethylsulfanylcarbonyl)-6-phenylpyridine-5-carboxylate, reference compound] |  |  |  |  |  |  | Effect of antagonist on the anti-allodynic actions of systemic agonist 7 ([2]; 45 intrathecal 3 nmol, 7 at 3 µmol/kg): had no effect; also recorded: did not block the effects of systemic 7; Blocking of the anti-allodynic effects of A3AR agonist 1a ([1]; antagonist administered systemically, identical CCI model): completely effective |
